From ChEMBL document CHEMBL1124223, “1-Substituted 7-[3-[(ethylamino)methyl]-1-pyrrolidinyl]-6,8- difluoro-1,4-dihydro-4-oxo-3-quinolinecarboxylic acids. New quantitative structure-activity relationships at N1 for the quinolone antibacterials” (1988)
Values after ≈ are worked out from the molar mass of the structure shown.

Legend:
Staphylococcus aureus [1] = assay: Minimum inhibitory concentration against Staphylococcus aureus (H-228).; assay type: functional
Outline: (§1)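 MICs were determined by standard microtitration against a panel of 11 bacterial strains. Aqueous stock solutions were prepared with 0.1 N sodium or potassium hydroxide.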

Enterobacter = assay: Minimum inhibitory concentration against gram-negative enterobacteriaceae.; assay type: functional
Outline: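 This value is the geometric mean of microtitration MICs for the Gram-negative Enterobacteriaceae strains in the 11-organism panel. Aqueous stocks were prepared in 0.1 N sodium or potassium hydroxide.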

Streptococcus pyogenes = assay: Minimum inhibitory concentration against Streptococcus pyogenes (C203).; assay type: functional; outline: as §1
Staphylococcus aureus [2] = assay: Minimum inhibitory concentration against Staphylococcus aureus (UC76).; assay type: functional; outline: as §1
[3] = target: DNA gyrase (Escherichia coli) (UniProt P0AES6+P0AES4); assay: Concentration required for 50% inhibition of gyrase.; assay type: protein-complex assay
Outline: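 DNA gyrase inhibition: the drug concentration (µg/mL) giving 50% inhibition (I50) was recorded, along with the lowest concentration inducing gyrase-mediated DNA cleavage. Data come from duplicate experiments with ±50% reproducibility.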

Streptococcus pneumoniae = assay: Minimum inhibitory concentration against Streptococcus pneumoniae (SV-1).; assay type: functional; outline: as §1
Pseudomonas aeruginosa = assay: Minimum inhibitory concentration against Pseudomonas aeruginosa. (UI-18); assay type: functional; outline: as §1
Providencia rettgeri = assay: Minimum inhibitory concentration against Providencia rettgeri. (M1771); assay type: functional; outline: as §1
Enterobacter cloacae = assay: Minimum inhibitory concentration against Enterobacter cloacae. (MA2446).; assay type: functional
Escherichia coli [4] = assay: Minimum inhibitory concentration against Escherichia coli (vogel); assay type: functional; outline: as §1
Klebsiella pneumoniae = assay: Minimum inhibitory concentration against Klebsiella pneumoniae (MGH-2); assay type: functional; outline: as §1
Escherichia coli [5] = assay: Minimum inhibitory concentration against Escherichia coli (H560); assay type: functional; outline: as §1
Enterococcus faecalis = assay: Minimum inhibitory concentration against Streptococcus faecalis (MGH-2).; assay type: functional; outline: as §1
Mus musculus [6] = assay: In vivo activity against Pseudomonas aeruginosa (po); assay type: functional; conditions: read-out: PD50
Outline: (§2)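 Median protective dose (PD50, mg/kg) measured in acute, lethal, systemic infections in female Charles River CD-1 mice. A single dose of compound was given at the time of bacterial challenge. Aqueous stock solutions were made with 0.1 N sodium or potassium hydroxide.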

Mus musculus [7] = assay: In vivo activity against Streptococcus pneumoniae (sc); assay type: functional; conditions: read-out: PD50; outline: as §2
Mus musculus [8] = assay: In vivo activity against Streptococcus pyogenes (po); assay type: functional; conditions: read-out: PD50; outline: as §2
Mus musculus [9] = assay: In vivo activity against Escherichia coli (sc); assay type: functional; conditions: read-out: PD50; outline: as §2
Mus musculus [10] = assay: In vivo activity against Pseudomonas aeruginosa (sc); assay type: functional; conditions: read-out: PD50; outline: as §2
Mus musculus [11] = assay: In vivo activity against Escherichia coli (po); assay type: functional; conditions: read-out: PD50; outline: as §2
Mus musculus [12] = assay: In vivo activity against Streptococcus pneumoniae (po); assay type: functional; conditions: read-out: PD50; outline: as §2
Mus musculus [13] = assay: In vivo activity against Streptococcus pyogenes (sc); assay type: functional; conditions: read-out: PD50; outline: as §2

| MIC (Staphylococcus aureus [1]) | MIC (Enterobacter) | MIC (Streptococcus pyogenes) | MIC (Staphylococcus aureus [2]) | IC50 [3] | MIC (Streptococcus pneumoniae) | MIC (Pseudomonas aeruginosa) | MIC (Providencia rettgeri) | MIC (Enterobacter cloacae) | MIC (Escherichia coli [4]) | MIC (Klebsiella pneumoniae) | MIC (Escherichia coli [5]) | MIC (Enterococcus faecalis) | Compound | further results |
| --- | --- | --- | --- | --- | --- | --- | --- | --- | --- | --- | --- | --- | --- | --- |
| 0.4 µg/mL (≈ 1.02 µM) | 1.05 µg/mL (≈ 2.67 µM) | 0.2 µg/mL (≈ 0.508 µM) | 0.2 µg/mL (≈ 0.508 µM) | 28 µg/mL (≈ 71.2 µM) | 0.8 µg/mL (≈ 2.03 µM) | 12.5 µg/mL (≈ 31.8 µM) | 6.3 µg/mL (≈ 16 µM) | 1.6 µg/mL (≈ 4.07 µM) | 0.8 µg/mL (≈ 2.03 µM) | 0.8 µg/mL (≈ 2.03 µM) | 0.2 µg/mL (≈ 0.508 µM) | 1.6 µg/mL (≈ 4.07 µM) | CCNCC1CCN(c2c(F)cc3c(=O)c(C(=O)O)cn(C(C)C)c3c2F)C1 (stereo not given) | – |
| 0.4 µg/mL (≈ 0.987 µM) | 1.38 µg/mL (≈ 3.4 µM) | 0.8 µg/mL (≈ 1.97 µM) | 0.1 µg/mL (≈ 0.247 µM) | 6.3 µg/mL (≈ 15.5 µM) | 0.8 µg/mL (≈ 1.97 µM) | 3.1 µg/mL (≈ 7.65 µM) | 1.6 µg/mL (≈ 3.95 µM) | 3.1 µg/mL (≈ 7.65 µM) | 0.8 µg/mL (≈ 1.97 µM) | 0.8 µg/mL (≈ 1.97 µM) | 1.6 µg/mL (≈ 3.95 µM) | 0.2 µg/mL (≈ 0.493 µM) | CCNCC1CCN(c2c(F)cc3c(=O)c(C(=O)O)cn(C4(C)CC4)c3c2F)C1 (stereo not given) | – |
| 0.8 µg/mL (≈ 1.87 µM) | 1.83 µg/mL (≈ 4.28 µM) | 1.6 µg/mL (≈ 3.74 µM) | 0.2 µg/mL (≈ 0.468 µM) | 29 µg/mL (≈ 67.8 µM) | 1.6 µg/mL (≈ 3.74 µM) | 6.3 µg/mL (≈ 14.7 µM) | 6.3 µg/mL (≈ 14.7 µM) | 1.6 µg/mL (≈ 3.74 µM) | 1.6 µg/mL (≈ 3.74 µM) | 1.6 µg/mL (≈ 3.74 µM) | 0.8 µg/mL (≈ 1.87 µM) | 0.8 µg/mL (≈ 1.87 µM) | CCNCC1CCN(c2c(F)cc3c(=O)c(C(=O)O)cn(-c4ccccc4)c3c2F)C1 (stereo not given) | – |
| 0.8 µg/mL (≈ 2.17 µM) | 0.2 µg/mL (≈ 0.542 µM) | 6.3 µg/mL (≈ 17.1 µM) | 0.2 µg/mL (≈ 0.542 µM) | – | 6.3 µg/mL (≈ 17.1 µM) | 1.6 µg/mL (≈ 4.33 µM) | 0.4 µg/mL (≈ 1.08 µM) | 0.2 µg/mL (≈ 0.542 µM) | 0.2 µg/mL (≈ 0.542 µM) | 0.2 µg/mL (≈ 0.542 µM) | 0.1 µg/mL (≈ 0.271 µM) | 3.1 µg/mL (≈ 8.39 µM) | CN1CCN(c2c(F)cc3c(=O)c(C(=O)O)cn(CCF)c3c2F)CC1 [FLEROXACIN] | – |
| 0.4 µg/mL (≈ 1.01 µM) | 0.23 µg/mL (≈ 0.579 µM) | 0.1 µg/mL (≈ 0.252 µM) | 0.1 µg/mL (≈ 0.252 µM) | 7.5 µg/mL (≈ 18.9 µM) | 0.1 µg/mL (≈ 0.252 µM) | 1.6 µg/mL (≈ 4.03 µM) | 0.8 µg/mL (≈ 2.01 µM) | 0.2 µg/mL (≈ 0.503 µM) | 0.1 µg/mL (≈ 0.252 µM) | 0.4 µg/mL (≈ 1.01 µM) | 0.1 µg/mL (≈ 0.252 µM) | 0.2 µg/mL (≈ 0.503 µM) | CCNCC1CCN(c2c(F)cc3c(=O)c(C(=O)O)cn(CCF)c3c2F)C1 (stereo not given) | – |
| 0.4 µg/mL (≈ 0.954 µM) | 3.6 µg/mL (≈ 8.58 µM) | 0.4 µg/mL (≈ 0.954 µM) | 0.1 µg/mL (≈ 0.238 µM) | 28 µg/mL (≈ 66.8 µM) | 0.2 µg/mL (≈ 0.477 µM) | 12.5 µg/mL (≈ 29.8 µM) | 12.5 µg/mL (≈ 29.8 µM) | 6.3 µg/mL (≈ 15 µM) | 3.1 µg/mL (≈ 7.39 µM) | 3.1 µg/mL (≈ 7.39 µM) | 0.8 µg/mL (≈ 1.91 µM) | 0.4 µg/mL (≈ 0.954 µM) | CCNCC1CCN(c2c(F)cc3c(=O)c(C(=O)O)cn(C4CCCC4)c3c2F)C1 (stereo not given) | – |
| 0.8 µg/mL (≈ 2.1 µM) | 0.46 µg/mL (≈ 1.21 µM) | 0.8 µg/mL (≈ 2.1 µM) | 0.2 µg/mL (≈ 0.524 µM) | 27 µg/mL (≈ 70.8 µM) | 0.8 µg/mL (≈ 2.1 µM) | 6.3 µg/mL (≈ 16.5 µM) | 1.6 µg/mL (≈ 4.2 µM) | 0.4 µg/mL (≈ 1.05 µM) | 0.4 µg/mL (≈ 1.05 µM) | 0.2 µg/mL (≈ 0.524 µM) | 0.4 µg/mL (≈ 1.05 µM) | 0.8 µg/mL (≈ 2.1 µM) | CCNCC1CCN(c2c(F)cc3c(=O)c(C(=O)O)cn(OC)c3c2F)C1 (stereo not given) | – |
| 6.3 µg/mL (≈ 14.5 µM) | 16.5 µg/mL (≈ 38.1 µM) | 6.3 µg/mL (≈ 14.5 µM) | 3.1 µg/mL (≈ 7.15 µM) | 30 µg/mL (≈ 69.2 µM) | 3.1 µg/mL (≈ 7.15 µM) | > 100 µg/mL | > 100 µg/mL | 25 µg/mL (≈ 57.7 µM) | 6.3 µg/mL (≈ 14.5 µM) | 12.5 µg/mL (≈ 28.8 µM) | 3.1 µg/mL (≈ 7.15 µM) | 6.3 µg/mL (≈ 14.5 µM) | CCNCC1CCN(c2c(F)cc3c(=O)c(C(=O)O)cn(C4CCCCC4)c3c2F)C1 (stereo not given) | – |
| 0.1 µg/mL (≈ 0.224 µM) | 0.7 µg/mL (≈ 1.57 µM) | 0.4 µg/mL (≈ 0.898 µM) | 0.2 µg/mL (≈ 0.449 µM) | 14 µg/mL (≈ 31.4 µM) | 0.4 µg/mL (≈ 0.898 µM) | 1.6 µg/mL (≈ 3.59 µM) | 1.6 µg/mL (≈ 3.59 µM) | 0.8 µg/mL (≈ 1.8 µM) | 0.8 µg/mL (≈ 1.8 µM) | 1.6 µg/mL (≈ 3.59 µM) | 0.1 µg/mL (≈ 0.224 µM) | 0.2 µg/mL (≈ 0.449 µM) | CCNCC1CCN(c2c(F)cc3c(=O)c(C(=O)O)cn(-c4ccc(F)cc4)c3c2F)C1 (stereo not given) | – |
| 0.1 µg/mL (≈ 0.247 µM) | 0.4 µg/mL (≈ 0.987 µM) | 0.2 µg/mL (≈ 0.493 µM) | 0.05 µg/mL (≈ 0.123 µM) | 26 µg/mL (≈ 64.1 µM) | 0.1 µg/mL (≈ 0.247 µM) | 3.1 µg/mL (≈ 7.65 µM) | 3.1 µg/mL (≈ 7.65 µM) | 0.4 µg/mL (≈ 0.987 µM) | 0.2 µg/mL (≈ 0.493 µM) | 0.4 µg/mL (≈ 0.987 µM) | 0.1 µg/mL (≈ 0.247 µM) | 0.2 µg/mL (≈ 0.493 µM) | CCNCC1CCN(c2c(F)cc3c(=O)c(C(=O)O)cn(C4CCC4)c3c2F)C1 (stereo not given) | – |

| Compound | MIC (Staphylococcus aureus [1]) | MIC (Enterobacter) | MIC (Streptococcus pyogenes) | MIC (Staphylococcus aureus [2]) | IC50 [3] | MIC (Streptococcus pneumoniae) | MIC (Pseudomonas aeruginosa) | MIC (Providencia rettgeri) | MIC (Enterobacter cloacae) | MIC (Escherichia coli [4]) | MIC (Klebsiella pneumoniae) | MIC (Escherichia coli [5]) | MIC (Enterococcus faecalis) | further results |
| --- | --- | --- | --- | --- | --- | --- | --- | --- | --- | --- | --- | --- | --- | --- |
| CCNCC1CCN(c2c(F)cc3c(=O)c(C(=O)O)cn(C4CC4)c3c2F)C1 (stereo not given) [PD-117558] | 0.05 µg/mL (≈ 0.128 µM) | 0.06 µg/mL (≈ 0.153 µM) | 0.025 µg/mL (≈ 0.0639 µM) | 0.006 µg/mL (≈ 0.0153 µM) | 1.4 µg/mL (≈ 3.58 µM) | 0.025 µg/mL (≈ 0.0639 µM) | 0.4 µg/mL (≈ 1.02 µM) | 0.2 µg/mL (≈ 0.511 µM) | 0.1 µg/mL (≈ 0.255 µM) | 0.05 µg/mL (≈ 0.128 µM) | 0.05 µg/mL (≈ 0.128 µM) | 0.013 µg/mL (≈ 0.0332 µM) | 0.025 µg/mL (≈ 0.0639 µM) | ED50 (Mus musculus [6]): 40 mg/kg; ED50 (Mus musculus [7]): 2 mg/kg; ED50 (Mus musculus [8]): 2 mg/kg; ED50 (Mus musculus [9]): 1 mg/kg; ED50 (Mus musculus [10]): 13 mg/kg; ED50 (Mus musculus [11]): 4 mg/kg; ED50 (Mus musculus [12]): 3 mg/kg; ED50 (Mus musculus [13]): 0.5 mg/kg |
